This note sets out measurements from ChEMBL document CHEMBL1128369, “Haloanilino derivatives of pyrimidines, purines, and purine nucleoside analogs: synthesis and activity against human cytomegalovirus” (J Med Chem, 1995).

Structures are written as SMILES. Where only a bound is given, the exact number is not on record here.

The subject of test [1] is HEL. Kind of test: Inhibition against DNA of uninfected HEL cells by incorporation of [3H]TdR. The conditions noted are these: Homo sapiens. The test is classed as functional, cell-based. In outline: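 About 1/3 confluent uninfected HEL monolayers in DMEM + 10% FCS, preincubated 24 h at 37 °C. Serial compound dilutions in DMSO (or DMSO alone) added to duplicate wells with [3H]thymidine 1 μCi/mL for 24 h. Cells lysed with 0.4 M NaOH, then 5% TCA precipitate collected on filters and counted. IC50 is 50% inhibition of incorporation.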

Test [2] has as its system HEL. Briefly: Inhibition of human CMV DNA synthesis in CMV-infected HEL cells. The test is classed as functional, cell-based. In outline:
(§1)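 Dot-blot hybridization. HEL cells in MEM + 10% FCS infected with HCMV AD169 at about 1 pfu/cell for 60–90 min. Medium replaced by 3-fold drug dilutions (4–6 concentrations, duplicate wells) or DMSO. Incubated 48–96 h at 37 °C, 5% CO2. SDS/pronase lysates spotted on nitrocellulose, hybridized with 32P-labeled cloned viral DNA probe and counted. IC50 is 50% inhibition of viral DNA.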

In test [3] the test system is HEL. Kind of test: Inhibitory activity against HCMV DNA synthesis in virus infected cells. The test is classed as functional, cell-based. The conditions noted are these: Homo sapiens. The gist of the method: as §1
The next test deals with Nucleic Acid. Briefly: Inhibitory activity against HCMV DNA polymerase in virus infected cells. The test is classed as functional, cell-based, Human betaherpesvirus 5. In outline:
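HCMV DNA polymerase partially purified from HEL cells infected with AD169 (MOI 2, 3 days) by phosphocellulose and DEAE-cellulose chromatography. Assay buffer was 40 mM Tris-HCl pH 7.8 with 8 mM MgCl2, 100 mM KCl, 4 mM 2-mercaptoethanol, 0.1 mM dATP/dGTP/dCTP/[3H]dTTP and activated calf thymus DNA. Incubated 60 min at 37 °C; acid-precipitable counts measured. IC50 is the mean of duplicate experiments.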

In test [4] the test system is HEL. Kind of test: Concentration that inhibits HCMV yield by 90% relative to control cultures without drugs. The test is classed as functional. The note with it: Homo sapiens. In outline: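 HCMV AD169 infected HEL cells in 96-well plates at 0.1 pfu/cell for 30 min, washed twice, then given compound dilutions or DMSO diluent. Incubated 7 days at 37 °C. Cells scraped and sonicated. Progeny titered by end-dilution, in triplicate, 3- or 5-fold serial dilutions on fresh HEL cells, read after 14 days as the highest dilution with enumerable plaques.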

What is called IC50 is the midpoint of a concentration-inhibition curve. Turning to `OCCOCn1cnc2c(O)nc(Nc3cc(Cl)cc(Cl)c3)nc21`, the results for the IC50 in the test on HEL [1] and with HEL [2] were 14 µM and 15.2 µM, respectively.

A word on the IC90: it is the concentration needed for an effect of 90%. Regarding `Oc1cc(Nc2cc(Cl)cc(Cl)c2)nc(O)n1`, the IC50 in the test with HEL [1] stood at 100 µM; with HEL [2] it was 25 µM; in the test with HEL [3], 25 µM; in the test with Nucleic Acid, 65 µM. The compound also returned an IC90 with HEL [4] of 69 µM.

In the case of `OCCOCn1cnc2c(Cl)nc(Nc3cc(Cl)cc(Cl)c3)nc21`, the IC50 in the test on HEL [1] was found to be 14.4 µM; in the test on HEL [2], 12.5 µM.

Turning to `Nc1nc(O)cc(Nc2ccc(F)c(F)c2)n1`, the IC50 in the test with HEL [1] was above 200 µM; with HEL [2], 115 µM.

On to `Oc1cc(Nc2ccc(Cl)c(F)c2)nc(O)n1`, for which the IC50 with HEL [1] and in the test with HEL [2] was above 200 µM in each case.

As to `Nc1nc(O)cc(Nc2cc(Cl)cc(Cl)c2)n1`, the IC50 came out at 95 µM in the test with HEL [1], 28 µM in the test on HEL [2], 28 µM in the test on HEL [3] and 175 µM in the test on Nucleic Acid. Moreover, the IC90 in the test on HEL [4] is 91 µM.

Consider `OC[C@H]1O[C@@H](n2cnc3c(O)nc(Nc4cc(Cl)cc(Cl)c4)nc32)C[C@@H]1O`, for which the half-maximal inhibitory concentration (IC50) was 13 µM with HEL [1] and 15.1 µM with HEL [2].

Turning to `OC[C@H]1O[C@@H](n2cnc3c(Cl)nc(Nc4cc(Cl)cc(Cl)c4)nc32)C[C@@H]1O`, the IC50 in the test on HEL [1] came out at 3.4 µM; in the test on HEL [2] it was 7.9 µM.

With `Nc1nc(Nc2cc(Cl)cc(Cl)c2)nc2c1ncn2[C@H]1C[C@H](O)[C@@H](CO)O1`, the IC50 in the test with HEL [1] worked out at 0.5 µM; with HEL [2] it was 8.6 µM.

On to `Nc1nc(O)cc(Nc2ccc(Cl)c(F)c2)n1`, for which the IC50 with HEL [1] is 165 µM; in the test with HEL [2] it was 70 µM.

On to `Nc1nc(O)cc(Nc2cc(F)cc(F)c2)n1`, for which the values for the IC50 with HEL [1] and with HEL [2] were above 200 µM and 63 µM, respectively.

As for `Nc1nc(Nc2cc(Cl)cc(Cl)c2)nc2c1ncn2COC(CO)CO`, the IC50 in the test with HEL [1] was 5 µM; in the test with HEL [2] it was 47.9 µM.

In the case of `Oc1cc(Nc2cc(F)cc(F)c2)nc(O)n1`, the IC50 with HEL [1] and in the test with HEL [2] was above 200 µM in each case.

Turning to `OCC(CO)OCn1cnc2c(O)nc(Nc3cc(Cl)cc(Cl)c3)nc21`, the figures for the IC50 in the test on HEL [1] and in the test with HEL [2] were 41.7 µM and 45 µM, respectively.

As to `Nc1nc(O)cc(Nc2ccc(F)c(Cl)c2)n1`, the figures for the IC50 in the test with HEL [1] and in the test with HEL [2] were 110 µM and 20 µM, respectively.

As to `Nc1[nH]c(Nc2cc(Cl)cc(Cl)c2)nc2ncnc1-2`, the IC50 is 40 µM in the test on HEL [1], 8 µM in the test with HEL [2], 8 µM with HEL [3] and 250 µM in the test with Nucleic Acid. The IC90 in the test with HEL [4] was 16.8 µM.

With `Oc1[nH]c(Nc2ccc(Cl)c(Cl)c2)nc2ncnc1-2`, the IC50 was 60 µM in the test on HEL [1], 12 µM in the test with HEL [2], 12 µM in the test with HEL [3] and 330 µM in the test on Nucleic Acid.

For the compound `Nc1nc(Nc2cc(Cl)cc(Cl)c2)nc2c1ncn2COCCO`, the results for the IC50 with HEL [1] and in the test on HEL [2] were 1.4 µM and 7.9 µM, respectively.

`Oc1cc(Nc2cc(F)cc(Cl)c2)nc(O)n1`: the IC50 in the test on HEL [1] and in the test with HEL [2] was above 200 µM in each case.

In the case of `Oc1cc(Nc2ccc(Cl)c(Cl)c2)nc(O)n1`, the IC50 in the test with HEL [1] was above 200 µM; in the test on HEL [2], 40 µM; in the test with HEL [3] it was 40 µM; in the test on Nucleic Acid it was 45 µM.

On to `Nc1nc(O)cc(Nc2cc(F)cc(Cl)c2)n1`, for which the IC50 with HEL [1] and in the test on HEL [2] was above 200 µM each time.

`Nc1nc(Cl)cc(Nc2cc(Cl)cc(Cl)c2)n1`: the figures for the IC50 in the test with HEL [1] and in the test with HEL [2] were 32 µM and 4.7 µM, respectively. The compound also gave an IC90 in the test on HEL [4] of 18 µM.

As for `Oc1[nH]c(Nc2cc(Cl)cc(Cl)c2)nc2ncnc1-2`, the IC50 in the test with HEL [1] amounted to 400 µM; in the test on HEL [2], 33 µM; with HEL [3] it was 33 µM; with Nucleic Acid, 140 µM. This compound showed an IC90 in the test on HEL [4] of 56 µM.

Consider `Nc1[nH]c(Nc2ccc(Cl)c(Cl)c2)nc2ncnc1-2`, for which the IC50 was determined as 3.4 µM with HEL [1] and 5 µM in the test on HEL [2].

Turning to `Nc1nc(Cl)cc(Nc2ccc(Cl)c(Cl)c2)n1`, the IC50 in the test on HEL [1] turned out to be 31 µM; in the test on HEL [2], 9.1 µM; in the test with HEL [3], 9.1 µM; with Nucleic Acid, 150 µM. Moreover, the IC90 in the test on HEL [4] came out at 8.7 µM.

In the case of `Nc1nc(O)cc(Nc2ccc(Cl)c(Cl)c2)n1`, the IC50 in the test on HEL [1] was determined as 32 µM; in the test on HEL [2], 25 µM; in the test on HEL [3], 25 µM; with Nucleic Acid it was 360 µM.

As for `Oc1cc(Nc2ccc(F)c(Cl)c2)nc(O)n1`, the values for the IC50 in the test on HEL [1] and with HEL [2] were above 200 µM and 140 µM, respectively.

As for `Oc1cc(Nc2ccc(F)c(F)c2)nc(O)n1`, the IC50 in the test on HEL [1] and in the test on HEL [2] was above 200 µM in each case.

In turn, `O=C(O)P(=O)(O)O` [FOSCARNET SODIUM] had an IC50 with HEL [2] of 15.5 µM.

Consider `Nc1nc2c(ncn2COC(CO)CO)c(=O)[nH]1` [GANCICLOVIR], for which the figures for the 50% inhibitory concentration (IC50) in the test with HEL [1] and in the test on HEL [2] were 7 µM and 0.5 µM, respectively. The same compound gave a 90% effect concentration (IC90) with HEL [4] of 2.1 µM.
